What follows are compounds tested on Vaccinia virus (assay: Antiviral activity against Vaccinia virus infected in HEL cells assessed as inhibition of virus-induced cytopathogenicity). Conditions: Orthopoxvirus vaccinia.
Type: functional, organism-based
Procedure, shortened: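 Confluent HEL, Vero or HeLa monolayers were infected with 100 CCID50 of virus while exposed to fivefold serial dilutions of compound. Virus-induced cytopathicity was scored when it reached completion in untreated infected controls. The EC50 is the concentration that inhibits cytopathicity by 50%.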

Nc1nc2c(sc3ncn([C@H]4C[C@H](O)[C@@H](CO)O4)c32)c(=O)[nH]1 and Nc1ncnc2c1sc1ncn([C@H]3C[C@H](O)[C@@H](CO)O3)c12 cannot be ordered by EC50: greater than 100 µM for the first, greater than 20 µM for the second.

Compound NC(=O)c1ncn([C@@H]2O[C@H](CO)[C@@H](O)[C@H]2O)n1 [RIBAVIRIN] has an EC50 greater than 250 µM.
